High-throughput results (PubChem)
Compounds with a hit are over-represented: about 9.8% of the library has one in this group of screens.
PMI act hi M6P: increases human PMI activity with near-saturating mannose 6-phosphate. coupled PMI enzyme assay, resazurin fluorescence, 20 min; stronger effect = higher value; 1 = untreated enzyme, 0 = substrate-free blank. 190,000 compounds, 0.34% hits. AID 1216. activation factor at 20 µM;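 active = activation factor of 2 or more at 20 µM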
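Material: human phosphomannose isomerase with PGI, G6PDH, diaphorase coupling enzymes; amount: PMI at 15 ng/mL final; also added: Mannose-6-phosphate 1.0 mM (near-saturating) plus 0.22 mM NADP+; incubation: enzyme reaction with compound 20 min at room temperature; signal: resorufin fluorescence (Ex 544/Em 590 nm) from resazurin via diaphorase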
WT yeast gro inh: growth inhibition of WT yeast, mitochondrial fusion screen. mitochondrial fusion phenotypic screen, WT strain. inhibition, % at 10 µM. 190,000 compounds, 2.1% hits. AID 1362; in the data active = inhibition above about 58%; tested in S. cerevisiae
Lmaj promast: Leishmania major promastigote growth inhibition. Leishmania major promastigotes, resazurin fluorescence viability. inhibition, % at 10 µM. 200,000 compounds, 9% hits. AID 1063; in the data active = inhibition above about 50%;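 also: promastigotes grown with compound for 44 hours at 28 °C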
PMI activator: increases human mannose-6-phosphate isomerase activity; P34949; purified human PMI, coupled resazurin fluorescence, 20 min; stronger effect = higher value; 1 = vehicle control, 0 substrate-free wells; activation factor at 20 µM; 190,000 compounds, 0.005% hits; AID 1214;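 active = activation factor of 2 or more at 20 µM, relative to plate controls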
Calpain2 inh: inhibitors of pig calpain II | purified calpain II, fluorogenic peptide substrate, 30 min | inhibition, % at 16 µM | 220,000 compounds, 0.37% hits | AID 1236;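 active = inhibition above about 50%, limit read from the data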
Rad51 HR inh: Rad51 (human) homologous recombination inhibition; hRad51 DNA strand exchange, fluorescence dequenching; inhibition, % at 10 µM; 200,000 compounds, 0.085% hits;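 active = inhibition above 40% at the single screening dose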;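 also: 0% = DMSO control wells and 100% = blanks with heterologous ssDNA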
Target sequence (Q06609 whole entry, looked up): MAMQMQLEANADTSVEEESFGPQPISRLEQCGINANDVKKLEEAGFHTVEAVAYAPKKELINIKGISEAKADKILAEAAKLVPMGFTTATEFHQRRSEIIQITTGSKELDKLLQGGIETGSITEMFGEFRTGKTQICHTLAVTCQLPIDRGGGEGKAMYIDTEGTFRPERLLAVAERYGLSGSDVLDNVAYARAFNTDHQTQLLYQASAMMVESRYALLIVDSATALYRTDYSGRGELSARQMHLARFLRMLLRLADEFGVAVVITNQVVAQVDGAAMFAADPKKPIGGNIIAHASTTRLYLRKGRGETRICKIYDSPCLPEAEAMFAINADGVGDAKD
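Assay system: Human Rad51 nucleoprotein filaments preassembled on unlabelled ssDNA | Reagent: Donor/quencher-labelled 47-bp dsDNA substrate | Doses: One concentration, 10 µM final | Times: 37 °C 15-min filament assembly, 30-min compound preincubation, 15-min exchange | Technique: Fluorescein emission 520 nm, excitation 485 nm | Benchmarks: Plate control and blank wells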
* = called active by the depositor; i = inactive; . = not tested or not shown.

SMILES	PMI act hi M6P	WT yeast gro inh	Lmaj promast	PMI activator	Calpain2 inh	Rad51 HR inh
NCC(O)COCCC12CC3CC(CC(C3)C1)C2 (centres undefined)	0.9	40	16	0.8	-5	-8
C=CCC(CC=C)(NC(=O)c1cccc(C)c1)c1ccccc1	1.1	14	68*	0.9	16	-1
CCOC(=O)C1(Cc2cccc(OC)c2)CCCN(Cc2nccn2CC)C1 (centres undefined)	1	16	35	1	1	0
COCCNC(=S)Nc1ccc(Cl)c(Cl)c1	1.1	11	7	1.1	-24	15
CCN1CCN(CCOc2ccccc2OCc2ccccc2)CC1	1.1	5	9	1	-40	0
O=C(NC1CCN(C(=O)N2c3ccccc3Sc3ccccc32)CC1)c1ccco1	0.9	17	23	1	16	-1
CC(C)C(=O)N=C1SC2CS(=O)(=O)CC2N1Cc1ccccc1 (centres undefined)	0.9	-14	52*	1	24	-5
CCNC(=S)N/N=C/c1ccc(C#N)cc1	1.1	-9	-2	1.1	7	-1
CCC(C)(C)C1CCC2(CC1)NC(=S)N(c1ccccc1)N2 (centres undefined)	.	.	.	.	-10	.
N#Cc1ccc(C(c2nnnn2C2CCCC2)N2CCC(Cc3ccccc3)CC2)cc1 (centres undefined)	0.9	14	1	0.9	28	0
CCN(CC)c1nc2c(c(=O)n(C)c(=O)n2C)n1CC(=O)c1ccccc1	.	.	.	.	4	.
C(=N\N1CCN(C2c3ccccc3-c3ccccc32)CC1)/c1ccccn1	1	67*	-3	0.9	6	-7
CCCC(C)C(=O)Nc1nc(C)c(-c2csc(Nc3cc(Cl)ccc3C)n2)s1 (centres undefined)	1.3	-3	91*	1	-61	5
CN=c1scc(-c2ccccc2F)n1/N=C(\C)c1cccnc1	1	71*	15	1.1	45	2
CC(=O)c1cc(-c2ccccc2)n(CC(=O)Nc2cccc(C)c2)c1C	1.1	-2	64*	1.1	2	-2
Cc1ccc(OCCOCCNC(C)C)c(Br)c1	1	9	90*	1	-3	-12
Nc1nc(Nc2ccccc2F)nc(N2CCOCC2)c1[N+](=O)[O-]	.	.	.	.	-4	9
Cc1ccc(NC(=O)N2CCc3ccccc32)cc1	1.1	27	1	1.1	-6	-6
COCCn1c(=O)[nH]c(=O)c2c(C(F)(F)F)cc(-c3cccs3)nc21	1	0	27	0.9	-465	0
COc1c(C(=O)NNC(=O)c2ccccc2)csc1Br	.	.	.	.	14	16
COc1ccccc1/C=C/C=N/NC(=O)c1ccc2nc[nH]c2c1	1.1	3	56*	1	-23	6
CCOC(=O)C1(C)/C(=N/Nc2ccc(Cl)cc2)C(=O)C(=O)N1c1ccccc1 (centres undefined)	2.2*	25	0	1.6	-38	10
Cc1ccc(S(=O)(=O)N2CCN(C(=O)c3cccs3)CC2)c(C)c1	1.1	-34	1	1	-5	17
COc1ccc(CN(CCC#N)C(=S)NC(=O)c2ccccc2)cc1	0.9	-7	60*	0.9	2	-2
CC(C)(C)NC(=O)CCN(/N=C/c1ccc([N+](=O)[O-])o1)C1=NS(=O)(=O)c2ccccc21	0.8	-8	99*	0.9	-7	-5
SMILES	PMI act hi M6P	WT yeast gro inh	Lmaj promast	PMI activator	Calpain2 inh	Rad51 HR inh
N#Cc1ccc(OCCOCCNC2CCCC2)cc1	1.1	-8	81*	1.1	-1	-32
Cc1ccc(NC(=O)C2CCCN2C(=O)NCc2ccccc2)cc1 (centres undefined)	0.9	-4	-4	0.9	21	3
Nc1ccc(-c2ccc(C(=O)O)s2)cn1	1	10	0	1.2	-432	.
CCCCCOC(=O)c1ccc(NC(=O)c2ccco2)cc1	0.9	70*	-2	0.8	5	.
CC1CCN(S(=O)(=O)c2cc(C(=O)N3CCN(c4ncccn4)CC3)ccc2Br)CC1	0.9	-7	85*	0.9	13	-1
CC(C(=O)Nc1cccnc1)c1ccc([N+](=O)[O-])cc1 (centres undefined)	1	-5	7	1	-4	-4
COc1cccc(C2=NN(C(=O)c3cccs3)C(O)(C(F)(F)F)C2)c1 (centres undefined)	0.9	6	14	0.8	1	24
CCOc1cc(/C=C/c2nc3cc(C)c(C)cc3s2)ccc1OCC(=O)N1CCOCC1	0.9	-1	86*	0.9	-110	-10
COc1cc(/C=C/CN2CCC(CO)(CC3CCCCO3)CC2)ccc1O (centres undefined)	0.8	-6	1	0.9	2	-1
O=C(CN1CCCCCCC1)Nc1ccc(Cl)cc1Cl	1.1	21	8	1.1	88*	9
COc1ccc(NC(=O)/C=C/c2ccc(OC)c(OC)c2)cn1	1.1	28	-1	1	24	-7
CCOC(=O)N1CCN(c2nc(-c3ccc(F)cc3)cs2)CC1	0.8	24	-11	0.8	11	3
Cc1ccccc1OCC(=O)NCCC1=CCCCC1	1.1	9	8	1.1	9	.
CN(C)CC(O)CN1C(=O)NC(C)(C)C1=O (centres undefined)	.	-16	-6	.	-40	0
N#C/C(=C\c1ccccc1[N+](=O)[O-])C(=O)NCc1ccccc1	.	.	.	.	2	14
O=C(Nc1nc(-c2cccs2)cs1)c1ccc(S(=O)(=O)N2CCCC2)cc1	0.8	7	77*	0.9	-156	.
Cc1ccc(C)c(OCC(O)CN2CCC(C)CC2)c1C (centres undefined)	1	17	100*	1	12	4
CC(=O)Oc1c(/C=C(\C#N)C(N)=O)[nH]c2ccccc12	0.6	33	96*	0.8	15	-311
COCCCNC(=O)/C=C/c1cccc(Cl)c1	1	-8	-6	1	5	-3
CN(C)S(=O)(=O)c1cccc(NC(=O)c2cc(-c3cccs3)nn2-c2ccccc2)c1	1	7	8	1	-17	.
CCCCCCOC1(c2ccccc2)OC(=O)c2ccccc21 (centres undefined)	0.9	63*	-4	0.8	15	.
CN(C)CCCN(C(=O)c1sc2ccccc2c1Cl)c1nc2ccc(F)cc2s1	1.1	64*	72*	1.1	15	6
O=C(O)c1cc([N+](=O)[O-])ccc1NCCO	1.1	-10	56*	1	6	6
COCCn1c(-c2ccc(-c3ccc([N+](=O)[O-])cc3Br)o2)nc2c1c(=O)[nH]c(=O)n2CC(C)C	0.8	48	73*	0.9	-149	-37
